Results on 1 compound are retold here after ChEMBL document CHEMBL1221207, “Expanding the promiscuity of a natural-product glycosyltransferase by directed evolution” (Nat Chem Biol, 2007).

The target in assay [1] is T1, Oleandomycin glycosyltransferase (Streptomyces antibioticus) (UniProt Q53685).
T1 sequence (whole entry): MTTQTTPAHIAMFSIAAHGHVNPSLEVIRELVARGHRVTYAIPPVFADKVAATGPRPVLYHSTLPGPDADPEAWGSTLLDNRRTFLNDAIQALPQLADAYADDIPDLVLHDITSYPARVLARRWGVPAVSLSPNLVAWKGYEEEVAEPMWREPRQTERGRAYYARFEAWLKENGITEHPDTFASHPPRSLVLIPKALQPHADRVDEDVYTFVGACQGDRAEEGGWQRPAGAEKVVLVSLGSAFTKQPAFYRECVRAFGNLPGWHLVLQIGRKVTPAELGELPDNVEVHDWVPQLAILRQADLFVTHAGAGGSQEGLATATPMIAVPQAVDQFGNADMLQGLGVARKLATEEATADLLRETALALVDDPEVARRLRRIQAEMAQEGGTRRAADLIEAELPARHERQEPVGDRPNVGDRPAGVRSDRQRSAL
Description: Activity of Streptomyces antibioticus OleD […] mutant assessed as as rate of glucoside formation measured as nanomoles of product formed per minute per mg of enzyme.

The test system of assay [2] is T2, Oleandomycin glycosyltransferase (Streptomyces antibioticus), Q53685 [P67T,S132F,A242V].
T2 sequence (whole entry): T1 sequence (whole entry) with P67T, S132F, A242V
Description: Activity of Streptomyces antibioticus OleD P67T/S132F/A242V mutant assessed as as rate of glucoside formation measured as nanomoles of product formed per minute per mg of enzyme.

Assay [3] shares this test system. Description: Activity of Streptomyces antibioticus OleD P67T/S132F/A242V mutant assessed as conversion rate of compound to produce glucoside 3 using NDP sugar UDP-6-deoxy-glucose after 3 hrs by HPLC. In a few lines:
(§1)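 End-point donor-specificity assay with purified OleD enzyme. Percentage conversion was read after 3 h. Quenched reactions were run by reverse-phase C18 HPLC with a 10–90% CH3CN gradient in 0.1% formic acid/H2O over 20 min at 1 ml min–1, with detection at 254 nm. Products were identified by LC-MS, by comparison to standards where available, and by fluorescence.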

Assay [4] has the same test system. Description: Activity of Streptomyces antibioticus OleD P67T/S132F/A242V mutant assessed as conversion rate of compound to produce glucoside 3 using NDP sugar UDP-6-azido-glucose after 3 hrs by HPLC. The method in brief: as §1
Assay [5] has the same test system. The assay is described as follows: Activity of Streptomyces antibioticus OleD P67T/S132F/A242V mutant assessed as conversion rate of compound to produce glucoside 3 using NDP sugar donor UDP-4-deoxy-glucose after 3 hrs by HPLC. The method in brief:
as §1

Assay [6] has the same test system. The assay is described as follows: Activity of Streptomyces antibioticus OleD P67T/S132F/A242V mutant assessed as conversion rate of compound to produce glucoside 3 using NDP sugar donor UDP-4-amino-glucose after 3 hrs by HPLC. In a few lines: as §1
Assay [7] shares this test system. Description: Activity of Streptomyces antibioticus OleD P67T/S132F/A242V mutant assessed as conversion rate of compound to produce glucoside 3 using NDP sugar donor-UDP-4,6-dideoxyglucose after 3 hrs by HPLC. In a few lines:
as §1

The test system is the same in assay [8]. Description: Activity of Streptomyces antibioticus OleD P67T/S132F/A242V mutant assessed as conversion rate of compound to produce glucoside 3 using NDP sugar donor UDP-3-amino-glucose after 3 hrs by HPLC. In a few lines:
as §1

The test system is the same in assay [9]. The assay is described as follows: Activity of Streptomyces antibioticus OleD P67T/S132F/A242V mutant assessed as conversion rate of compound to produce glucoside 3 using NDP sugar donor UDP-3-amino-6-deoxy-glucose after 3 hrs by HPLC. In a few lines: as §1
For assay [10] the test system is unchanged. Description: Activity of Streptomyces antibioticus OleD P67T/S132F/A242V mutant assessed as conversion rate of compound to produce glucoside 3 using NDP sugar […] after 3 hrs by HPLC. In a few lines: as §1
Assay [11] deals with T3, Oleandomycin glycosyltransferase (Streptomyces antibioticus), Q53685 [S132F].
T3 sequence (whole entry): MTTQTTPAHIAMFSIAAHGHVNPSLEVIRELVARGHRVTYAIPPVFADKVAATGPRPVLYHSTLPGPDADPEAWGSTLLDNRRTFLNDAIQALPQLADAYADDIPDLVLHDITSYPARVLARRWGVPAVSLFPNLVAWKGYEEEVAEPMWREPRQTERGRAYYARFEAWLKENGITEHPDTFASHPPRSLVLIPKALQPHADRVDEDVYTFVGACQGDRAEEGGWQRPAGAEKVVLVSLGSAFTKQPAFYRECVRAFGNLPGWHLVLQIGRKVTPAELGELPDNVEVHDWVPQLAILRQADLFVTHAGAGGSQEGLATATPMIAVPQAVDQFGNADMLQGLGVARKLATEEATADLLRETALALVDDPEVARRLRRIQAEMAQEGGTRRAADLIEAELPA
The assay is described as follows: Activity of Streptomyces antibioticus OleD S132F mutant assessed as conversion rate of compound to produce glucoside 3 using NDP sugar donor UDP-6-deoxy-glucose after 3 hrs by HPLC. In a few lines: as §1

For assay [12] the test system is unchanged. The assay is described as follows: Activity of Streptomyces antibioticus OleD S132F mutant assessed as conversion rate of compound to produce glucoside 3 using NDP sugar donor UDP-6-azido-glucose after 3 hrs by HPLC. The method in brief: as §1
Assay [13] has as its system T4, Oleandomycin glycosyltransferase (Streptomyces antibioticus), Q53685 [A242V].
T4 sequence (whole entry): T1 sequence (whole entry) with A242V
Description: Activity of Streptomyces antibioticus OleD A242V mutant assessed as conversion rate of compound to produce glucoside 3 using NDP sugar donor UDP-xylose after 3 hrs by HPLC. In a few lines:
as §1

Numbering of substitutions follows the chain as printed.

In the case of `Cc1cc(=O)oc2cc(O)ccc12`, the Activity was determined as 6.3 nmol/min in [1]; 84 nmol/min in [2]; 85% in [3]; 41% in assay [4]; 22% in [5]; 13% in [6]. Moreover, the Activity in [7] stood at 45%; in [8] it was 4%; in assay [9], 4%; in assay [10], 21%; in assay [11] it was 10%; in assay [12] it was 1%. In addition, the Activity in [13] was determined as 2%.
